Measured values: ChEMBL document CHEMBL4152200, “Targeting the entrance channel of NNIBP: Discovery of diarylnicotinamide 1,4-disubstituted 1,2,3-triazoles as novel HIV-1 NNRTIs with high potency against wild-type and E138K mutant virus” (Eur J Med Chem, 2018)

Experiments:
[1] = tested on: Human immunodeficiency virus 1; experiment: Resistance factor, ratio of EC50 for HIV1 harboring reverse transcriptase K103N mutant to EC50 for wild-type HIV-1 3B; type: functional
In short: (§1)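 Resistance fold is EC₅₀ against the mutant strain divided by EC₅₀ against WT IIIB. Both EC₅₀ values come from the 5-day MTT protection assay in MT-4 cells infected with 100–300 CCID₅₀ of virus.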

[2] = tested on: Human immunodeficiency virus 1; experiment: Resistance factor, ratio of EC50 for HIV1 harboring reverse transcriptase E138K mutant to EC50 for wild-type HIV-1 3B; type: functional; in short: as §1
[3] = Selectivity index, ratio of CC50 for human MT4 cells to EC50 for HIV1 harboring reverse transcriptase L100I mutant; type: toxicity; settings: read-out: Ratio CC50/EC50
In short: (§2)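 SI is CC₅₀ divided by EC₅₀, both by MTT after 5 days in MT-4 cells. CC₅₀ comes from mock-infected cultures run in parallel and is the concentration reducing their viability by 50%. EC₅₀ comes from cultures infected with the given mutant strain at 100–300 CCID₅₀.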

MT4 = experiment: Cytotoxicity against human MT4 cells assessed as decrease in cell viability after 5 days by MTT assay; type: cell-based; settings: mt4, 120 h
In short: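 Mock-infected MT-4 cells, exponentially growing, seeded with compound in culture medium without virus; run in parallel with the antiviral assay. Viability read spectrophotometrically by MTT reduction five days later.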

[4] = Selectivity index, ratio of CC50 for human MT4 cells to EC50 for HIV1 harboring reverse transcriptase Y188L mutant; type: toxicity; settings: read-out: Ratio CC50/EC50; in short: as §2
[5] = tested on: Human immunodeficiency virus 1; experiment: Resistance factor, ratio of EC50 for HIV1 harboring reverse transcriptase L100I mutant to EC50 for wild-type HIV-1 3B; type: functional; in short: as §1
[6] = Selectivity index, ratio of CC50 for human MT4 cells to EC50 for wild-type HIV1 3B; type: toxicity; settings: read-out: Ratio CC50/EC50
In short: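 Wild-type HIV-1 IIIB at 100–300 CCID50 added to MT-4 cells with compound, with mock-infected wells in parallel. MTT viability was read at day 5. […] SI = CC50/EC50.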

[7] = Selectivity index, ratio of CC50 for human MT4 cells to EC50 for HIV1 harboring reverse transcriptase K103N mutant; type: toxicity; settings: read-out: Ratio CC50/EC50; in short: as §2
[8] = tested on: Human immunodeficiency virus 1; experiment: Resistance factor, ratio of EC50 for HIV1 harboring reverse transcriptase Y181C mutant to EC50 for wild-type HIV-1 3B; type: functional; in short: as §1
[9] = tested on: Human immunodeficiency virus 1; experiment: Resistance factor, ratio of EC50 for HIV1 harboring reverse transcriptase Y188L mutant to EC50 for wild-type HIV-1 3B; type: functional; in short: as §1
[10] = tested on: Human immunodeficiency virus 1; experiment: Antiviral activity against HIV1 harboring reverse transcriptase E138K mutant infected in human MT4 cells assessed as inhibition of viral replication after 5 days by MTT assay; type: functional, organism-based; settings: Human immunodeficiency virus 1, MT4, 120 h
[11] = tested on: Human immunodeficiency virus 1; experiment: Antiviral activity against HIV1 harboring reverse transcriptase Y188L mutant infected in human MT4 cells assessed as inhibition of viral replication after 5 days by MTT assay; type: functional, organism-based; settings: Human immunodeficiency virus 1, MT4, 120 h
In short: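 MT-4 cells in exponential growth, resuspended into wells holding HIV-1 stock (IIIB, RES056 K103N/Y181C, F227L/V106A, L100I, K103N, E138K, Y181C or Y188L) at 100–300 CCID₅₀, or into mock-infected wells. Viability read by MTT reduction to formazan, measured spectrophotometrically 5 days post-infection. EC₅₀ is the concentration giving 50% protection against virus-induced cytotoxicity.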

[12] = tested on: Human immunodeficiency virus 1; experiment: Antiviral activity against HIV1 harboring reverse transcriptase L100I mutant infected in human MT4 cells assessed as inhibition of viral replication after 5 days by MTT assay; type: functional, organism-based; settings: Human immunodeficiency virus 1, MT4, 120 h
[13] = Selectivity index, ratio of CC50 for human MT4 cells to EC50 for HIV1 harboring reverse transcriptase F227L/V106A mutant; type: toxicity; settings: read-out: Ratio CC50/EC50; in short: as §2
[14] = tested on: Human immunodeficiency virus 1; experiment: Antiviral activity against HIV1 harboring reverse transcriptase F227L/V106A double mutant infected in human MT4 cells assessed as inhibition of viral replication after 5 days by MTT assay; type: functional, organism-based; settings: Human immunodeficiency virus 1, MT4, 120 h
[15] = tested on: Human immunodeficiency virus 1; experiment: Antiviral activity against wild-type HIV-1 3B infected in human MT4 cells assessed as inhibition of viral replication after 5 days by MTT assay; type: functional, organism-based; settings: Human immunodeficiency virus 1, 3B, MT4, 120 h
[16] = tested on: Human immunodeficiency virus 1; experiment: Antiviral activity against HIV-1 RES056 harboring reverse transcriptase K103N/Y181C double mutant infected in human MT4 cells assessed as inhibition of viral replication after 5 days by MTT assay; type: functional, organism-based; settings: Human immunodeficiency virus 1, RES056, MT4, 120 h
[17] = Selectivity index, ratio of CC50 for human MT4 cells to EC50 for HIV1 harboring reverse transcriptase E138K mutant; type: toxicity; settings: read-out: Ratio CC50/EC50; in short: as §2
[18] = tested on: Human immunodeficiency virus 1; experiment: Resistance factor, ratio of EC50 for HIV1 harboring reverse transcriptase F227L/V106A mutant to EC50 for wild-type HIV-1 3B; type: functional; in short: as §1
[19] = tested on: Human immunodeficiency virus 1; experiment: Antiviral activity against HIV1 harboring reverse transcriptase K103N mutant infected in human MT4 cells assessed as inhibition of viral replication after 5 days by MTT assay; type: functional, organism-based; settings: Human immunodeficiency virus 1, MT4, 120 h
[20] = tested on: Human immunodeficiency virus 1; experiment: Antiviral activity against HIV1 harboring reverse transcriptase Y181C mutant infected in human MT4 cells assessed as inhibition of viral replication after 5 days by MTT assay; type: functional, organism-based; settings: Human immunodeficiency virus 1, MT4, 120 h
[21] = Selectivity index, ratio of CC50 for human MT4 cells to EC50 for HIV1 harboring reverse transcriptase Y181C mutant; type: toxicity; settings: read-out: Ratio CC50/EC50; in short: as §2
[22] = Selectivity index, ratio of CC50 for human MT4 cells to EC50 for HIV-1 RES056 harboring reverse transcriptase K103N/Y181C double mutant infected in human MT4 cells; type: toxicity, cell-based; settings: read-out: Ratio CC50/EC50; in short: as §2

Compound | Ratio EC50 [1] | Ratio EC50 [2] | selectivity ratio [3] | CC50 (MT4) | selectivity ratio [4] | Ratio EC50 [5] | selectivity ratio [6] | selectivity ratio [7] | Ratio EC50 [8] | Ratio EC50 [9] | EC50 [10] | EC50 [11] | EC50 [12] | selectivity ratio [13] | EC50 [14] | EC50 [15] | EC50 [16] | selectivity ratio [17] | Ratio EC50 [18] | EC50 [19] | further results
Cc1cc(C)c(Oc2cc(Nc3ccc(C#N)cc3)ncc2C(=O)NCc2cn(CC(N)=O)nn2)c(C)c1 | 6 | 0.9 | 7 | 24 µM | 5 | 20.5 | 139 | 23 | 4.8 | 25.9 | 0.15 µM | 4.46 µM | 3.52 µM | 13 | 1.8 µM | 0.172 µM | 5.33 µM | 159 | 10.5 | 1.03 µM | EC50 [20]: 0.83 µM; selectivity ratio [21]: 29; selectivity ratio [22]: 5
Cc1cc(C)c(Oc2cc(Nc3ccc(C#N)cc3)ncc2C(=O)NCc2cn(Cc3ccc(F)cc3)nn2)c(C)c1 | – | – | – | ≥ 153 µM | – | – | – | – | – | – | – | – | – | – | – | 0.074 µM | > 153 µM | – | – | – | –
Cc1cc(C)c(Oc2cc(Nc3ccc(C#N)cc3)ncc2C(=O)NCc2cn(CCCO)nn2)c(C)c1 | 11.1 | 1.1 | 13 | 25.2 µM | 8 | 52.7 | 678 | 62 | 6.2 | 85.7 | 0.039 µM | 3.17 µM | 1.95 µM | 32 | 0.78 µM | 0.037 µM | 5.23 µM | 651 | 21.1 | 0.41 µM | EC50 [20]: 0.23 µM; selectivity ratio [21]: 109; selectivity ratio [22]: 5
Cc1cc(C)c(Oc2cc(Nc3ccc(C#N)cc3)ncc2C(=O)NCc2cn(CCC#N)nn2)c(C)c1 | 12.5 | 0.8 | 38 | 40.1 µM | 18 | 53 | – | 158 | 4.5 | 112 | 0.015 µM | 2.24 µM | 1.06 µM | 121 | 0.33 µM | 0.02 µM | 2.31 µM | 2630 | 16.5 | 0.25 µM | EC50 [20]: 0.089 µM; selectivity ratio [21]: 450
Cc1cc(C)c(Oc2cc(Nc3ccc(C#N)cc3)ncc2C(=O)NCc2cn(Cc3ccc(Cl)cc3)nn2)c(C)c1 | – | – | – | ≥ 120 µM | – | – | – | – | – | – | – | – | – | – | – | 0.194 µM | > 120 µM | – | – | – | –
Cc1cc(C)c(Oc2cc(Nc3ccc(C#N)cc3)ncc2C(=O)NCc2cn(Cc3ccccc3Cl)nn2)c(C)c1 | – | – | – | ≥ 188 µM | – | – | – | – | – | – | – | – | – | – | – | 0.104 µM | > 188 µM | – | – | – | –
CC(=O)Cn1cc(CNC(=O)c2cnc(Nc3ccc(C#N)cc3)cc2Oc2c(C)cc(C)cc2C)nn1 | 9 | 0.9 | 19 | 19.4 µM | 6 | 34.5 | 670 | 73 | 5.5 | 110.3 | 0.026 µM | 3.2 µM | 1 µM | 33 | 0.59 µM | 0.029 µM | 2.21 µM | 756 | 20.3 | 0.26 µM | EC50 [20]: 0.16 µM; selectivity ratio [21]: 123; selectivity ratio [22]: 9
Cc1cc(C)c(Oc2cc(Nc3ccc(C#N)cc3)ncc2C(=O)NCc2cn(Cc3ccccc3F)nn2)c(C)c1 | – | – | – | > 222 µM | – | – | – | – | – | – | – | – | – | – | – | 0.095 µM | > 222 µM | – | – | – | –
Cc1cc(C)c(Oc2cc(Nc3ccc(C#N)cc3)ncc2C(=O)NCc2cn(Cc3ccccc3C#N)nn2)c(C)c1 | – | – | – | > 220 µM | – | – | – | – | – | – | – | – | – | – | – | 0.039 µM | > 220 µM | – | – | – | –
COC(=O)Cn1cc(CNC(=O)c2cnc(Nc3ccc(C#N)cc3)cc2Oc2c(C)cc(C)cc2C)nn1 | – | – | – | 13.8 µM | – | – | 8 | – | – | – | – | – | – | – | – | 1.77 µM | > 13.8 µM | – | – | – | selectivity ratio [22]: < 1
Cc1cc(C)c(Oc2cc(Nc3ccc(C#N)cc3)ncc2C(=O)NCc2cn(Cc3ccccc3[N+](=O)[O-])nn2)c(C)c1 | – | – | – | > 212 µM | – | – | – | – | – | – | – | – | – | – | – | 0.057 µM | > 212 µM | – | – | – | –
Cc1cc(C)c(Oc2cc(Nc3ccc(C#N)cc3)ncc2C(=O)NCc2cn(Cc3ccc([N+](=O)[O-])cc3)nn2)c(C)c1 | – | – | – | ≥ 140 µM | – | – | – | – | – | – | – | – | – | – | – | 0.04 µM | > 140 µM | – | – | – | –
